PMC3514448 (ACS chemical biology, 2012)
≈ marks a conversion by molar mass, not a printed value. Where two headings read alike, the source gives them in different places.

Legend:
[1] = biological target: T1, BsFtsZ (Bacillus subtilis, UniProt P17865); test: Enzyme-coupled GTPase assay, BsFtsZ; type: biochemical; settings: for Inhibition of BsFtsZ GTPase activity with detergent: 0.01% Triton X-100; for Inhibition of BsFtsZ GTPase activity at increasing FtsZ concentrations: increasing protein concentration; for Inhibition of BsFtsZ GTPase activity: absence of Triton X-100
T1 sequence (P17865 whole entry): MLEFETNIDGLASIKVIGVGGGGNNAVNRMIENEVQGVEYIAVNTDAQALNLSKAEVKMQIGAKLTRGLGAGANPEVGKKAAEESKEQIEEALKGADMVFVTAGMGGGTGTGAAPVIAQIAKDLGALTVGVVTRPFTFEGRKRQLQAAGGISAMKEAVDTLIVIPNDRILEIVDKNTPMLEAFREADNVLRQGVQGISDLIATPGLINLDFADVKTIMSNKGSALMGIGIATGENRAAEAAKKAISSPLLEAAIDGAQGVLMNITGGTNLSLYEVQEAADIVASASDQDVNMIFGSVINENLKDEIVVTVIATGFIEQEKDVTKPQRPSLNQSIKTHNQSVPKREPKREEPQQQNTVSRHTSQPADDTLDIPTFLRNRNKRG

[2] = biological target: EcFtsZ (Escherichia coli, UniProt P0A9A6); type: biochemical; settings: for Inhibition of EcFtsZ GTPase activity with detergent: 0.01% Triton X-100; for Inhibition of EcFtsZ GTPase activity at increasing FtsZ concentrations: increasing protein concentration
Chain of EcFtsZ (P0A9A6 whole entry): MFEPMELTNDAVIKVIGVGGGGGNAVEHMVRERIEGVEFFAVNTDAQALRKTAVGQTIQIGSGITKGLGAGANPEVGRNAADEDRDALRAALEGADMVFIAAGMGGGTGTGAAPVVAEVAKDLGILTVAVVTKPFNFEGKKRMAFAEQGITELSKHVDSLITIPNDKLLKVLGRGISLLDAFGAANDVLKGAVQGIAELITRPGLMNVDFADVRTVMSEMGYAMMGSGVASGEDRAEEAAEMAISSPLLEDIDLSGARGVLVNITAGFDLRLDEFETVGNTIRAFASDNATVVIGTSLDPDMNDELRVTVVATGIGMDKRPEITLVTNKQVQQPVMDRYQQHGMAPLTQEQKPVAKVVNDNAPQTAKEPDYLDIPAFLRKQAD

[3] = tested on: tubulin; settings: berberine even at high concentration (100 μM); cited from earlier work
[4] = biological target: T2, Dnm1 (Saccharomyces cerevisiae, UniProt P54861); test: GTPase activity of the eukaryotic GTPase Dnm1; type: biochemical
T2 sequence (P54861 1-757): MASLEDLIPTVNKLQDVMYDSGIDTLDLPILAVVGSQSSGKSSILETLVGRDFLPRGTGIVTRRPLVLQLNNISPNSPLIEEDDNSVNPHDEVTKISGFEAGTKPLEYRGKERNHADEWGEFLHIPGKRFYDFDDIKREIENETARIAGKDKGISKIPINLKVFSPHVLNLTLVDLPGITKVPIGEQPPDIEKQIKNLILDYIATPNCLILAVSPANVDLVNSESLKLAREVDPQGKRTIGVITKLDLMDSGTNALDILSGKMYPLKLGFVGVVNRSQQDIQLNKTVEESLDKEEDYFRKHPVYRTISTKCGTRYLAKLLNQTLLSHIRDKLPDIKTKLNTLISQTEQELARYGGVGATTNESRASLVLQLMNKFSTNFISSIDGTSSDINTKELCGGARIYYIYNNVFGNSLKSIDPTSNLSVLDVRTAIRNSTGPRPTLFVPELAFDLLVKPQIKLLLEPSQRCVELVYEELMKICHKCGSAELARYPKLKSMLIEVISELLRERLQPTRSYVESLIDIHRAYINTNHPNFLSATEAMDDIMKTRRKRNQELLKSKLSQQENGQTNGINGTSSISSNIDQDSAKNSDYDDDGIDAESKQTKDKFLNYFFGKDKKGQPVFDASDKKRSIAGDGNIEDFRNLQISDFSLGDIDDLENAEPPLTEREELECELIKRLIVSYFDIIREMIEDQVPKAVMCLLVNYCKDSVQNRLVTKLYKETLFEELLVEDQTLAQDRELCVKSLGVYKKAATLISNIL

[5] = tested on: FtsZ; settings: cited from earlier work
[6] = biological target: SaFtsZ (Staphylococcus aureus, UniProt P0A031); test: GTPase assay, SaFtsZ; type: biochemical
Chain of SaFtsZ (P0A031 whole entry): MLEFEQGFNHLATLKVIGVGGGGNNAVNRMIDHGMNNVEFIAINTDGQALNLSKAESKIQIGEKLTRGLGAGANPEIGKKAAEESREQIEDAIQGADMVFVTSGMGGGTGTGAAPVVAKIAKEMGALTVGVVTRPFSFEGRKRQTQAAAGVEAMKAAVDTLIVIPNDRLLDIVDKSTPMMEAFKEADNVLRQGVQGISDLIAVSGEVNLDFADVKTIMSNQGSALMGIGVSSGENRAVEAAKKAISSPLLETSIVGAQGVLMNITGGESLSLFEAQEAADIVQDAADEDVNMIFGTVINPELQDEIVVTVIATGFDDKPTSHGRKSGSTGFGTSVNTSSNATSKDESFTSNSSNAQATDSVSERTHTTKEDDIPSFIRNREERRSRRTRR
Outline: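 Recombinant S. aureus FtsZ (pET11a, E. coli C41(DE3), IPTG 30 °C 5 h) purified by ammonium sulfate and anion exchange; BCA concentration divided by 0.75. 10 μM FtsZ with inhibitor in DMSO, pH 6.5 MES/Mg(OAc)2/KOAc, preincubated 5 min, then GTP added. Coupled: PK/LDH, PEP, NADH, A340 over time at ~25 °C. Malachite green: 30 °C, EDTA-quenched time points, A630 against phosphate standards.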

[7] = biological target: T1, BsFtsZ; test: Malachite green GTPase assay, BsFtsZ; type: biochemical; settings: concentrations up to 100 μM
[8] = tested on: B. subtilis strain 168; test: Antimicrobial activity; type: cell-based, Bacillus subtilis
[9] = tested on: FtsZ; test: Malachite green GTPase assay under approximate Merck viriditoxin conditions; type: biochemical; settings: up to 128 μM; 50 mM Tris, 34 mM KCl, 0.75 mM Mg(OAc)2, 2.5 mM CaCl2, 50 μg/mL DEAE-Dextran, 37 °C
[10] = Chemical stability on storage; type: physicochemical; settings: degrades if not stored free of solvent and at low temperature
[11] = standard conditions, up to 200 μM

In the case of Zantrin Z3, the “Inhibition of BsFtsZ GTPase activity with detergent” value [1] is reported as “maintained”, the “Inhibition of BsFtsZ GTPase activity at increasing FtsZ concentrations” value [1] is reported as “maintained” and the “Inhibition of EcFtsZ GTPase activity with detergent” value [2] is reported as “maintained”. The “Inhibition of EcFtsZ GTPase activity at increasing FtsZ concentrations” value [2] was “maintained” and the IC50 ([2]; read-out: IC50 for inhibition of EcFtsZ GTPase activity, no Triton X-100) was 20 µM.

In the case of `COc1ccc2cc3[n+](cc2c1OC)CCc1cc2c(cc1-3)OCO2` [berberine], the “Inhibition of tubulin assembly” value [3] is listed as “does not do so”.

In the case of `CC(C)c1c(O)ccc2c1CC[C@H]1C(C)(C)CCC[C@]21C` [totarol], the “Inhibition of BsFtsZ GTPase activity with detergent” value [1] is reported as “vanished”, the “Inhibition of BsFtsZ GTPase activity” value [1] is reported as “reproduce the IC50” and the “Inhibition of BsFtsZ GTPase activity at increasing FtsZ concentrations” value [1] is reported as “decreased nearly to the point of having no effect”. The “Dnm1 GTPase activity on addition of detergent” value ([4]; 0.01% Triton X-100) was “completely restored”, the “Effect on Dnm1 GTPase activity” value ([4]; micromolar concentrations, no detergent) was “significant reduction” and the “Inhibition of EcFtsZ GTPase activity with detergent” value [2] was “vanished”. For the same molecule, the “Inhibition of EcFtsZ GTPase activity” value ([2]; absence of Triton X-100) was “reproduce the IC50” and the “Inhibition of EcFtsZ GTPase activity at increasing FtsZ concentrations” value [2] was “decreased nearly to the point of having no effect”.

In the case of `O=C1CC(c2ccc(O)cc2)Oc2c(Cc3ccccc3O)c(O)c(Cc3ccccc3O)c(O)c21` (stereo not shown) [4′-hydroxydichamanetin], the “Inhibition of BsFtsZ GTPase activity” value [1] is reported as “exhibited the published activity” and the “Inhibition of EcFtsZ GTPase activity” value [2] is reported as “exhibited the published activity”.

For `O=C1C[C@@H](c2ccccc2)Oc2c(Cc3ccccc3O)c(O)c(Cc3ccccc3O)c(O)c21` [Dichamanetin], the “Reported activity (FtsZ inhibition)” value [5] is given as 12.5 µM.

For `COc1nc2c(=O)[nH]c(N)nc2n1[C@@H]1O[C@H](COP(=O)(O)OP(=O)(O)OP(=O)(O)O)[C@@H](O)[C@H]1O` [8-methoxy GTP], the “Concentration at which the GTPase activity of FtsZ is inhibited” value [5] is given as 15 µM.

For `C[n+]1cc2c3c(ccc2c2ccc4cc5c(cc4c21)OCO5)OCO3` [sanguinarine], the “Inhibition of tubulin assembly” value [3] is given as “inhibit tubulin assembly”.

For `Oc1ccc(Cl)cc1Cc1cc(Cl)cc(Cc2cc(Cl)ccc2O)c1O` [zantrin Z1], the “Inhibition of BsFtsZ GTPase activity” value [1] was “exhibited the published activity” and the “Inhibition of EcFtsZ GTPase activity” value ([2]; absence of Triton X-100) was “exhibited the published activity”.

In the case of `NC(=O)c1c(F)ccc(OCc2nc3cc(Cl)cnc3s2)c1F` [PC190723], the “Inhibition of BsFtsZ, enzyme-coupled assay” value ([1]; concentrations up to 100 μM) is reported as “no inhibition”, the “Inhibition of SaFtsZ GTPase activity” value [6] is reported as “no inhibition” and the “Change of SaFtsZ GTPase activity” value ([6]; basal activity ~0.5 GTP/FtsZ/min) is reported as “dose-dependent and reproducible increase in activity”. For the same molecule, the “Inhibition of BsFtsZ, malachite green assay” value [7] was “no inhibition” and the MIC [8] was 1 µM (≈ 0.356 µg/mL).

With `COC(=O)CC1Cc2cc3cc(OC)c(-c4c(OC)cc5cc6c(c(O)c5c4O)C(=O)OC(CC(=O)OC)C6)c(O)c3c(O)c2C(=O)O1` (stereo not shown) [Viriditoxin, viriditoxin] the “Inhibition of B. subtilis FtsZ” value [1, 11] was “no inhibition”, the “Inhibition of E. coli FtsZ” value [2, 11] was “no inhibition” and the “Inhibition of FtsZ GTPase under Merck conditions” value [9] was “no inhibition”. For the same molecule, the IC50 ([5]; read-out: Reported IC50 (FtsZ)) was 10 µM and the Chemical stability [10] was “chemically unstable”.
